From ChEMBL document CHEMBL1817603, “Antibacterial polyketides from the jellyfish-derived fungus Paecilomyces variotii” (2011) come the findings set out here.

In brackets after ≈: the same amount, converted by molar mass. Bounds are passed on as bounds.

What all share (format): functional
The subject of one experiment is Vibrio parahaemolyticus. The experiment can be described thus: Antimicrobial activity against multidrug-resistant Vibrio parahaemolyticus 7001 after 24 hrs by microtiter plate based MIC assay. The following applies: Vibrio parahaemolyticus, 7001, 24 h. In outline: (§1)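 Broth microdilution MIC in LB broth. Compounds were twofold serially diluted in 0.5% MeOH, and reference antibiotics were diluted from 40 to 0.31 μg/mL per well. The bacterial inoculum was adjusted by turbidity at 600 nm to a 0.5 McFarland standard. Test solution was added at one part to nine parts culture, then incubated at 36 °C for 24 h. The assay was run in triplicate, with vehicle-matched blank growth controls.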

The test system of experiment [1] is Staphylococcus aureus. The experiment can be described thus: Antimicrobial activity against Staphylococcus aureus SG 511 after 24 hrs by microtiter plate based MIC assay. The note with it: SG 511, 24 h. Summed up: as §1
Experiment [2] deals with Staphylococcus aureus. The experiment is described as follows: Antimicrobial activity against methicillin-resistant Staphylococcus aureus 3089 after 24 hrs by microtiter plate based MIC assay. The note with it: Staphylococcus aureus, 3089, 24 h. In outline: as §1

The term MIC denotes the lowest concentration that inhibits growth of the organism.

In the experiment on Vibrio parahaemolyticus, `C[C@H]1COc2c(N3CCN(C)CC3)c(F)cc3c(=O)c(C(=O)O)cn1c23.C[C@H]1COc2c(N3CCN(C)CC3)c(F)cc3c(=O)c(C(=O)O)cn1c23.O` [LEVOFLOXACIN] displayed an MIC of 0.156 mg/L.

In the case of `CCCCCCCC[C@@H]1OC(=O)c2c(O)cccc21` [PAECILOCIN A], the MIC in the experiment with Staphylococcus aureus [1], in the experiment with Staphylococcus aureus [2] and against Vibrio parahaemolyticus was over 40 mg/L each time.

In the case of `CCCCCCCC[C@]1(OC)O[C@H](OC)c2c(O)cccc21` [PAECILOCIN B], the values for the minimum inhibitory concentration (MIC) with Staphylococcus aureus [1], in the experiment on Staphylococcus aureus [2] and against Vibrio parahaemolyticus were 5 mg/L (≈ 16.2 µM), 20 mg/L (≈ 64.8 µM) and over 40 mg/L, respectively.

For `CCCCCCCC[C@]1(OC)O[C@@H](OC)c2c(O)cccc21` [PAECILOCIN C], the MIC is 20 mg/L (≈ 64.8 µM) against Staphylococcus aureus [1], 40 mg/L (≈ 130 µM) in the experiment with Staphylococcus aureus [2] and over 40 mg/L against Vibrio parahaemolyticus.

`CN(C)[C@@H]1C(O)=C(C(N)=O)C(=O)[C@@]2(O)C(O)=C3C(=O)c4c(O)cccc4[C@@](C)(O)[C@H]3C[C@@H]12` [TETRACYCLINE] registered an MIC against Staphylococcus aureus [1] of 1.25 mg/L (≈ 2.81 µM).

Turning to `CN[C@H](CC(C)C)C(=O)N[C@H]1C(=O)N[C@@H](CC(N)=O)C(=O)N[C@H]2C(=O)N[C@H]3C(=O)N[C@H](C(=O)N[C@H](C(=O)O)c4cc(O)cc(O)c4-c4cc3ccc4O)[C@H](O)c3ccc(c(Cl)c3)Oc3cc2cc(c3O[C@@H]2O[C@H](CO)[C@@H](O)[C@H](O)[C@H]2O[C@H]2C[C@](C)(N)[C@H](O)[C@H](C)O2)Oc2ccc(cc2Cl)[C@H]1O` [VANCOMYCIN], 0.625 mg/L (≈ 0.431 µM) was the least that counted as inhibitory in the experiment on Staphylococcus aureus [2] (MIC).
